Measurements of several laboratories.
HTR2A: 5-hydroxytryptamine receptor 2A (HTR2A, Homo sapiens, UniProt P28223)
PFF0160c: Dihydroorotate dehydrogenase (quinone), mitochondrial (PFF0160c, Plasmodium falciparum, UniProt Q08210)

SMILES | target | effect on | action | method | IC50 [µM]
Cc1nc(Nc2ccc(CC(=O)O)cc2)nc(Nc2ccc(F)c(C(F)(F)F)c2)c1C | cGMP-specific 3',5'-cyclic phosphodiesterase (PDE5A, Homo sapiens, UniProt O76074) | enzyme activity | inhibitor | FP | ~1.5
CNC(=O)c1ccc(-c2cnn3ccc(C(=O)N(C)c4ccc(Cl)c(C(=O)O)c4)cc23)cc1 | Thromboxane A2 receptor (TBXA2R, Homo sapiens, UniProt P21731) | cell-free assay | – | – | > 30
COc1ccc(COCCN(C)C(C)Cc2ccc(O)cc2)cc1 (stereo not shown) | HTR2A | calcium signal | antagonist | – | 16.9
Cn1nc2c(=O)n(C3CC3)ccc2c1[C@](O)(c1ccc(C(F)(F)F)c(C#N)c1)C1CC1 | PFF0160c | enzyme activity | inhibitor | – | 0.02
Cn1nccc1[C@]1(CNC(=O)c2ccc(F)c(F)c2-c2ccc(C(F)(F)F)cc2)NC(=O)NC1=O | Mucosa-associated lymphoid tissue lymphoma translocation protein 1 (MALT1, Homo sapiens, UniProt Q9UDY8) | enzyme activity | inhibitor | – | > 100
CCn1cnc2c([C@@](O)(CC)c3ccc(C(F)(F)F)nc3)n(C)nc2c1=O | PFF0160c | enzyme activity | inhibitor | – | 0.056
CC(C)N(CCc1c[nH]c2cccc(OC(=O)CCCC(=O)O)c12)C(C)C | HTR2A | ligand displacement | – | radioligand | 5.7
Cn1nc2c(=O)n(C3CC3)cnc2c1[C@](O)(c1ccc(C(F)(F)F)c(C#N)c1)C(F)(F)F | PFF0160c | enzyme activity | inhibitor | – | 0.0126
COC(=O)c1cc(N(C)C(=O)c2ccn3ncc(-c4ccc(C(=O)O)cc4)c3c2)ccc1Cl | Serine/threonine-protein kinase WNK1 (WNK1, Homo sapiens, UniProt Q9H4A3) | enzyme activity | inhibitor | – | > 30
Oc1ccc(C2=CCN(CC3CC34CC4)CC2)cc1 (stereo not shown) | HTR2A | calcium signal | antagonist | – | 6.23
